Measured values reported in ChEMBL document CHEMBL1165982, “Induction of G(2)/M phase arrest and apoptosis by oridonin in human laryngeal carcinoma cells” (J Nat Prod, 2010).
Calls of active or inactive are those of the source. The rule behind the calls is not given here.

How the values were obtained:
HEp-2 [1] = assay: Cytotoxicity against human Hep2 cells after 24 hrs by MTT assay; format: functional, cell-based; conditions: HEp-2, 24 h
In short: (§1)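 Cells seeded at 1.2 × 10^4 per well in 96-well plates, grown 24 h, then treated over 10.7–81 µM for 6, 12, 24, 36 or 48 h. Viability read by MTT. DMSO kept below 0.05%. IC50 taken at 24 h.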

HEp-2 [2] = assay: Cytotoxicity against human Hep2 cells at 36 uM after 24 hrs by MTT assay; format: functional; in short: as §1
HEp-2 [3] = assay: Induction of apoptosis in human Hep2 cells assessed as accumulation in subG1 phase using PI staining by flow cytometeric analysis; format: functional
In short: (§2)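 ATCC HEp-2 in RPMI-1640 with 10% FBS at 37 °C, 5% CO2, exposed to 36 µM for 0, 6, 12 or 24 h. 1 × 10^6 cells were fixed in 70% ethanol at 4 °C for at least 12 h, then stained on ice in the dark for 30 min with 50 µg/mL PI plus 1 mg/mL RNase A. Read by flow cytometry, ≥10 000 cells per sample. SubG1 counted as the apoptotic fraction. n = 3.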

HEp-2 [4] = assay: Induction of apoptosis in human Hep2 cells assessed as morphological changes at 36 uM after 24 hrs by microscopy; format: functional, cell-based
HEp-2 [5] = assay: Cell cycle arrest in human Hep2 cells assessed as accumulation at G2/M phase at 36 uM after 6 hrs using propidium iodide staining by flow cytometry; format: functional; in short: as §2
HEp-2 [6] = assay: Cell cycle arrest in human Hep2 cells assessed as accumulation at G2/M phase at 36 uM after 12 hrs using propidium iodide staining by flow cytometry; format: functional; in short: as §2
HEp-2 [7] = assay: Cell cycle arrest in human Hep2 cells assessed as accumulation at G2/M phase at 36 uM after 24 hrs using propidium iodide staining by flow cytometry; format: functional; in short: as §2
HEp-2 [8] = assay: Induction of ROS generation in human Hep2 cells at 36 uM after 3 hrs relative to control; format: functional, cell-based
In short: (§3)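 Cells exposed to 36 µM for 0, 3, 6, 12 or 24 h, then loaded with DCF-DA (10 mM as printed) for 15 min at 37 °C. Harvested, resuspended in PBS and read by flow cytometry (ex 480 nm, em 525 nm). Result given as % DCF-positive cells. n = 3.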

HEp-2 [9] = assay: Induction of ROS generation in human Hep2 cells assessed as ratio of DCF-positive cells at 36 uM after 3 hrs relative to control; format: functional; in short: as §3
HEp-2 [10] = assay: Induction of ROS generation in human Hep2 cells assessed as ratio of DCF-positive cells at 36 uM after 6 hrs relative to control; format: functional; in short: as §3
HEp-2 [11] = assay: Induction of ROS generation in human Hep2 cells assessed as ratio of DCF-positive cells at 36 uM after 12 hrs relative to control; format: functional; in short: as §3
HEp-2 [12] = assay: Induction of ROS generation in human Hep2 cells assessed as ratio of DCF-positive cells at 36 uM after 24 hrs relative to control; format: functional; in short: as §3
HEp-2 [13] = assay: Induction of ROS generation in human Hep2 cells assessed as ROS level at 36 uM after 24 hrs in presence of N-acetyl-cysteine ROS scavenger; format: functional
In short: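 ROS read as % DCF-positive cells after 24 h co-incubation of 36 µM with 2.5 mM N-acetylcysteine. DCF-DA loading 15 min at 37 °C; flow cytometry at ex 480 / em 525 nm. n = 3.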

HEp-2 [14] = assay: Induction of apoptosis in human Hep2 cells assessed as accumulation in subG1 phase using PI staining at 36 uM after 24 hrs by flow cytometeric analysis in presence of N-acetyl-cysteine ROS scavenger; format: functional
In short: (§4)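 HEp-2 cells were pretreated 1 h with 2.5 mM N-acetylcysteine, then co-incubated with 36 µM for 24 h. They were then fixed in 70% ethanol (≥12 h, 4 °C) and stained on ice in the dark for 30 min with 50 µg/mL PI and 1 mg/mL RNase A. G2/M and subG1 fractions were read by flow cytometry, ≥10 000 cells counted. n = 3.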

HEp-2 [15] = assay: Induction of apoptosis in human Hep2 cells assessed as accumulation in G2/M phase using PI staining at 36 uM after 24 hrs by flow cytometeric analysis in presence of N-acetyl-cysteine ROS scavenger; format: functional; in short: as §4
HEp-2 [16] = assay: Induction of apoptosis in human Hep2 cells assessed as apoptotic bodies using acridine orange staining at 36 uM after 24 hrs by microscopic analysis; format: functional, cell-based
HEp-2 [17] = assay: Induction of apoptosis in human Hep2 cells assessed as fragmented DNA using acridine orange staining at 36 uM after 24 hrs by microscopic analysis; format: functional, cell-based
HEp-2 [18] = assay: Induction of apoptosis in human Hep2 cells assessed as apoptotic bodies using acridine orange staining at 36 uM after 24 hrs by microscopic analysis in presence of N-acetyl-cysteine ROS scavenger; format: functional, cell-based
HEp-2 [19] = assay: Induction of apoptosis in human Hep2 cells assessed as fragmented DNA using acridine orange staining at 36 uM after 24 hrs by microscopic analysis in presence of N-acetyl-cysteine ROS scavenger; format: functional, cell-based
HEp-2 [20] = assay: Induction of apoptosis in human Hep2 cells assessed as decrease in mitochondrial membrane potential using rhodamine 123 staining at 36 uM after 24 hrs by FACScan flow cytometry; format: functional; design: scale not given: the % may be the effect or the level left
In short: (§5)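 Membrane potential: HEp-2 exposed to 36 µM for 0–24 h, alone or with 2.5 mM N-acetylcysteine for 24 h. Cells collected into PBS with 1 µg/mL rhodamine-123, held 15 min at 37 °C, then read by flow cytometry for % rhodamine-123-bright cells. n = 3.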

HEp-2 [21] = assay: Induction of apoptosis in human Hep2 cells assessed as decrease in mitochondrial membrane potential using rhodamine 123 staining at 36 uM after 24 hrs by FACScan flow cytometry in presence of N-acetyl-cysteine ROS scavenger; format: functional; design: scale not given: the % may be the effect or the level left; in short: as §5
HEp-2 [22] = assay: Induction of apoptosis in human Hep2 cells assessed as increase in pro-apoptotic Bax protein at 36 uM after 6 hrs by Western blot analysis; format: functional, cell-based
In short: (§6)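 Treatment: 36 µM for 0, 6, 12 or 24 h, alone or with 2.5 mM N-acetylcysteine or 500 U/mL catalase. Lysis 60 min at 4 °C in Hepes pH 7.4/1% Triton X-100 with phosphatase and protease inhibitors, spin 13000g. Lysates run on 12% SDS-PAGE, blotted to nitrocellulose, probed with polyclonal antibodies, HRP/DAB detection. Representative of ≥3 experiments.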

HEp-2 [23] = assay: Induction of apoptosis in human Hep2 cells assessed as increase in cytochrome c at 36 uM after 12 hrs by Western blot analysis; format: functional, cell-based; in short: as §6
HEp-2 [24] = assay: Induction of apoptosis in human Hep2 cells assessed as decrease in Bcl-2 at 36 uM after 12 hrs by Western blot analysis; format: functional, cell-based; conditions: in the assay text read “after 24 hrs” for “after 12 hrs”; in short: as §6
HEp-2 [25] = assay: Induction of apoptosis in human Hep2 cells assessed as increase in AIF level at 36 uM after 6 hrs by Western blot analysis; format: functional, cell-based; in short: as §6

Structure (SMILES): C=C1C(=O)[C@]23[C@H](O)[C@H]1CC[C@H]2[C@@]12CO[C@]3(O)[C@@H](O)[C@@H]1C(C)(C)CC[C@@H]2O [ORIDONIN]
- IC50 (HEp-2 [1]): 37.1 µM
- Activity (HEp-2 [2]): 50%
- Activity (HEp-2 [3]): 26.57%
- Activity (HEp-2 [4]): Active
- Activity (HEp-2 [5]): 32.84%
- Activity (HEp-2 [6]): 40.57%
- Activity (HEp-2 [7]): 25.84%
- Activity (HEp-2 [8]): Active
- Activity (HEp-2 [9]): 16.65%
- Activity (HEp-2 [10]): 17.25%
- Activity (HEp-2 [11]): 24.21%
- Activity (HEp-2 [12]): 24.86%
- Activity (HEp-2 [13]): 4.41%
- Activity (HEp-2 [14]): 3.39%
- Activity (HEp-2 [15]): 14%
- Activity (HEp-2 [16]): Active
- Activity (HEp-2 [17]): Active
- Activity (HEp-2 [18]): inactive
- Activity (HEp-2 [19]): inactive
- Activity (HEp-2 [20]): 58.6%
- Activity (HEp-2 [21]): 89.31%
- Activity (HEp-2 [22]): Active
- Activity (HEp-2 [23]): Active
- Activity (HEp-2 [24]): Active
- Activity (HEp-2 [25]): Active
